High-throughput results deposited in PubChem by several laboratories.
GASC-1 inh: human JMJD2C demethylase inhibition; Q9H3R0; GST-JMJD2C(1-420) H3K9me3 demethylation, DELFIA europium; inhibition, % at 2.35 µM; 330,000 compounds, 0.069% hits; AID 2099;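 active = more than half of a compound's replicate wells show inhibition beyond 50%, single wells judged on their own value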;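 note: signal counts dimethyl H3K9 product captured on neutravidin plate; 0% = median of DMSO wells and 100% = 0.3 times that DMSO median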
Target sequence (Q9H3R0 1-420 limits assumed): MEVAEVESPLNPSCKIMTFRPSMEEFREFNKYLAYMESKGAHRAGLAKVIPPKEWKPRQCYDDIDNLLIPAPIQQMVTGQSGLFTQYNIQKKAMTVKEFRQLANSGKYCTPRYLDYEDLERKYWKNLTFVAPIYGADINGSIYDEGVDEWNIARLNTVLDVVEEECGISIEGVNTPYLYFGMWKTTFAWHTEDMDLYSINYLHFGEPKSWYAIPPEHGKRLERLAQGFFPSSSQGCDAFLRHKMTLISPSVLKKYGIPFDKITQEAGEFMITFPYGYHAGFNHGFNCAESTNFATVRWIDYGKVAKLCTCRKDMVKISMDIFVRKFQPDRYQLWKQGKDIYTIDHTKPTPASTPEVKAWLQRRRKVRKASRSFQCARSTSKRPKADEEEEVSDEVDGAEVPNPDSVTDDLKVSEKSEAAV
EP2 modulator: EP2 receptor (human) modulation. P43116. EP2-expressing cells, cAMP HTRF FRET, PGE2 co-stimulation. induction, % at 25 µM. 260,000 compounds, 0.83% hits;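 active = compounds whose cAMP rise, as percent of the full-agonist control response, exceeds 60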;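 note: rat C6 glioma line stably carrying human EP2 under a CMV promoter; the protocol text gives 20 µM as final concentration; 100% = response of wells given 1 µM PGE2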
Target sequence (P43116 whole entry, looked up): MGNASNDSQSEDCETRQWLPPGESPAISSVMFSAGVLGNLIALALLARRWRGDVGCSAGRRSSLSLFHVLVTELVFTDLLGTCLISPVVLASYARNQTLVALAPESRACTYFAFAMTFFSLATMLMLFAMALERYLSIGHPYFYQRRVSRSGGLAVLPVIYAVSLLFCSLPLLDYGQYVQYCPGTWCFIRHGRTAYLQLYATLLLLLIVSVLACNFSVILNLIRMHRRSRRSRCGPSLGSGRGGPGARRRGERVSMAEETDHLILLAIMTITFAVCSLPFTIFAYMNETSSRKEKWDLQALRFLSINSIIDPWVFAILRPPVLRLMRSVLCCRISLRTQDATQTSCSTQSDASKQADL
NR2E3 ag-1: agonists of human nuclear receptor NR2E3 | Q9Y5X4 | 320,000 compounds, 0.12% hits | inhibition of corepressor binding, % at 4.78 µM | AID 2300 | GST-NR2E3/biotin-RetCOR TR-FRET, 1536-well;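 active = percent inhibition above the cutoff of mean plus 3 SD of all tested compounds, set per screening campaign, cut at about 20% in these data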;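 note: 0% = DMSO wells and 100% = biotin wells as full block of FRET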
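Test system: GST-NR2E3 and biotin-RetCOR proteins | Quantity: 1.35 nM GST-tagged NR2E3 final | Medium: Tris pH 7.5 | Also added: 7 nM biotin-RetCOR | Dosing: Compound at 4.8 µM, single dose | Timing: 5 h at 4 °C | Detection: Time-resolved FRET | Read-out basis: Percent inhibition | Benchmarks: Biotin wells as high control, 0.6% DMSO wells as low control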
NR2E3 ag-2: human photoreceptor-specific nuclear receptor agonism. CHO-S Gal4-NCOR/VP16-NR2E3 two-hybrid, luciferase. inhibition of corepressor binding, % at 3.98 µM. 360,000 compounds, 0.35% hits. AID 602229;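 active = inhibition above the mean of all tested compounds plus 3 SD, cut at about 70% in these data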;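 note: 0% = DMSO with NR2E3 transfected cells and 100% = cells lacking NR2E3 construct; higher means lower luciferase signal from less NR2E3 corepressor binding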
PGE2 EP2 inh: blocks the human prostaglandin E2 receptor EP2 | P43116 | 260,000 compounds, 0.52% hits | inhibition, % at 25 µM | C6 glioma cells expressing human EP2, cAMP TR-FRET; cells stimulated with saturating PGE2 | AID 1422;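 active = percent inhibition above 40 after rounding to a whole number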;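 note: rat C6 glioma host cells with rolipram phosphodiesterase inhibitor present; the protocol text gives 20 µM as final concentration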
Furin inhibitor: human furin inhibition. inhibition, % at 20 µM or 30 µM. 220,000 compounds, 0.061% hits. purified furin, fluorogenic substrate cleavage. P09958; in the data active = inhibition above about 25%
EP2 cAMP induct: human EP2 receptor cAMP induction, negative in counter-screens. calls only at 20 µM (by protocol). AID 1080. C6 glioma EP2 cells, cAMP HTRF induction; plus low (about EC15) PGE2 agonist. 1,300 compounds, 47% hits. shares compounds with EP2 modulator;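 active = cAMP induction above 50% in the main assay while under 30% in all four parallel counter assays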;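 note: rat C6 glioma cells stably expressing human EP2 receptor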
The depositor's hits bear a star; i = inactive; ? = inconclusive; · = not tested or not shown; + = active, no number; ! = not confirmed by another sample. Sampled rows, rich in hits. Any-hit rate of the full collection: about 1.3%.

SMILES | GASC-1 inh | EP2 modulator | NR2E3 ag-1 | NR2E3 ag-2 | PGE2 EP2 inh | Furin inhibitor | EP2 cAMP induct
COc1ccc(-n2nc3cc(C)c(NC(=O)c4ccc5c(c4)OCO5)cc3n2)cc1 | · | -13.6 | · | · | 6.6 | · | ·
O=c1n(Cc2ccccc2F)c2ccccc2n1Cc1ccccc1F | 6.3 | 77.5* | 1.0 | -3.4 | 18.0 | -22.7 | +
CCn1c(-c2ccccc2)c(C(=O)CCl)c2ccccc21 | 6.1 | 78.2* | -4.6 | 20.1 | 12.3 | -32.8 | +
COc1ccc(N(C(=O)c2ccccn2)C(C(=O)NC2CCCCC2)c2cccc(OC)c2)cc1 (stereo unspecified) | · | 6.1 | · | · | 19.8 | · | ·
CC(=O)Nc1sc2c(c1C(c1cccs1)N1CCOCC1)CCCC2 (stereo unspecified) | 1.1 | 51.3 | 3.0 | -24.9 | 13.7 | -13.6 | i
CCCc1cc(C(=O)OC)c(NC(=O)c2cc(C)on2)s1 | -9.1 | 58.0 | 2.9 | -16.1 | 6.3 | -18.3 | +
C=CCn1c(SCc2c(C)noc2C)nc2cc(C(=O)O)ccc2c1=O | -5.4 | 19.9 | -2.2 | -45.3 | 5.2 | -16.7 | ·
Cc1nn(C)cc1C(=O)N[C@@H](C)Cn1nnc2ccccc21 | · | -13.8 | · | · | 8.2 | · | ·
COc1ccc(C(=O)N(CCCO)Cc2cc3cc(C)ccc3[nH]c2=O)cc1 | · | -36.7 | · | · | 5.9 | · | ·
O=C(Nc1ccc2oc(-c3cccc(I)c3)nc2c1)c1cccnc1 | · | -27.7 | · | · | 6.1 | · | ·
O=C(Nc1cc(S(=O)(=O)Nc2ccc(Cl)cc2)ccc1N1CCCCC1)c1ccc(F)cc1Cl | 1.2 | 75.6* | 0.8 | -28.7 | 7.5 | -28.0 | +
CCOC(=O)c1oc2ccccc2c1NC(=O)c1ccccc1OC | 5.5 | 78.9* | 2.2 | -7.9 | 10.5 | -17.9 | +
C/C(Cl)=C/Cn1c(SC(C)C)nc2c1c(=O)[nH]c(=O)n2C | · | 65.2* | 3.8 | -24.9 | 6.2 | -14.6 | i
COc1c(Cl)ccc(Cl)c1C(=O)Nc1sc2c(c1C#N)CCCC2 | · | -17.3 | · | · | 10.3 | · | ·
CCCOc1ccc(/C=N/Nc2ccc(C(=O)O)cc2)c(OCCC)c1 | -17.8 | 88.1* | · | -46.4 | 14.9 | -28.4 | +
CCC(=O)N1CCCc2cc(C(O)CN3CCCC(C)C3)ccc21 (stereo unspecified) | · | -12.7 | · | · | 4.4 | · | ·
CC1(C(=O)Nc2ccccc2Cl)Cc2ccccc2C(=O)O1 (stereo unspecified) | · | 4.9 | · | · | 5.3 | · | ·
CC1CCCC(C)N1C(=O)c1ccccc1Nc1ccc(SC(F)F)cc1 (stereo unspecified) | -46.6 | 76.5* | -0.4 | 23.7 | 2.8 | -2.0 | i
CCC1Oc2nc3ccc(OC)cc3cc2CN(CCOC)C1=O (stereo unspecified) | · | -35.4 | · | · | 7.5 | · | ·
CNC(=O)c1cc2c(=O)n3ccccc3nc2n(Cc2ccc(C)cc2)c1=N | · | -1.3 | · | · | 10.3 | · | ·
Cc1ccc2cccc(NC(=O)c3ccc(Br)o3)c2n1 | 5.9 | 87.3* | 2.6 | 20.5 | 9.6 | -10.2 | +
O=C(CSCc1cccc(Cl)c1)Nc1ccccc1-c1ccccc1 | -5.0 | 66.8* | -2.9 | -25.4 | 9.4 | -7.2 | +
CCN(C)Cc1c(C(=O)N2CCc3ccccc3C2)nc2ccc(Cl)cn12 | 1.0 | 3.8 | 1.0 | -0.4 | 4.1 | -25.7 | ·
CC[C@@H](Cn1nc(-c2cccs2)ccc1=O)NC(=O)C1CCN(S(C)(=O)=O)CC1 | · | 9.6 | · | · | 4.6 | · | ·
CC(NC(c1ccccc1)c1ccccc1)C(=O)N1CCCc2ccccc21 (stereo unspecified) | 19.5 | 66.0* | 0.1 | 16.9 | 8.4 | -16.4 | i
SMILES | GASC-1 inh | EP2 modulator | NR2E3 ag-1 | NR2E3 ag-2 | PGE2 EP2 inh | Furin inhibitor | EP2 cAMP induct
CC1(C)Oc2ccc(C(=O)N3CCOCC3)cc2N(CC(=O)N2CCOCC2)C1=O | -60.9 | 73.7* | -0.5 | -12.2 | 19.2 | -27.0 | i
CC(C)(Sc1ccc(CCN(CCCCC2CCCCC2)C(=O)NC2CCCCC2)cc1)C(=O)O | · | 66.5* | -1.1 | 7.1 | 12.9 | · | i
CCOC(=O)CCN(Cc1sccc1C)S(=O)(=O)c1ccc(F)cc1 | -0.7 | 81.4* | 0.9 | -28.5 | 2.0 | -14.9 | i
O=C(CCCc1c[nH]c2ccccc12)N1CCn2c(nnc2C2CC2)C1 | · | -26.0 | · | · | 1.7 | · | ·
N#Cc1c(NC(=O)CSc2n[nH]c(Cc3ccccc3)n2)oc(-c2ccccc2)c1-c1ccccc1 | 5.2 | 77.2* | -1.6 | -31.2 | 5.6 | -27.5 | i
Cc1ccc2[nH]c3c(=S)nc[nH]c3c2c1 | 9.4 | 88.0* | -1.9 | -26.9 | 12.2 | -15.6 | i
Cc1cccnc1N(C(=O)Nc1ccccc1)C1=NCC(C)(C)S1 | 5.7 | 86.4* | 2.0 | 3.9 | 9.0 | -6.5 | +
COCCNc1c(-c2cccc(OC)c2)nc2cnccn12 | · | -52.7 | · | · | · | · | ·
Cc1oc(C)c2c(=O)ccc3c(c12)OC(N)=C(C#N)C3c1ccccc1F (stereo unspecified) | · | -7.2 | · | · | 12.8 | · | ·
COc1ccc(NC(=S)N2CCC(c3nc4ccccc4o3)CC2)cc1 | · | -40.9 | · | · | 14.3 | · | ·
CCOC(=O)Nc1sc2c(c1C(=O)OCC)CCC2 | 0.2 | 74.5* | 0.2 | -17.0 | 3.9 | -13.0 | i
O=C(Nc1ccccc1N1CCCC1)c1cccc(Cl)c1Cl | 1.3 | 40.2 | 0.0 | 9.0 | 4.6 | -17.2 | ·
CC1CCCCN1C(=O)/C(=C\c1ccccc1)c1ccccc1 (stereo unspecified) | -13.9 | 69.3* | -5.4 | -6.7 | -0.5 | -7.5 | i
O=C(Nc1ccc2c(c1)OCO2)C1CCCN(S(=O)(=O)c2ccc(Cl)cc2)C1 (stereo unspecified) | · | -63.7 | · | · | 11.2 | · | ·
COc1ccc(CN(Cc2cn(C)c3ccccc23)CC2CCCO2)c(OC)c1OC (stereo unspecified) | · | -15.2 | · | · | 4.9 | · | ·
CCCC[C@@H]1C=C(C(=O)O)[C@H](c2ccc(CC)cc2)N1S(=O)(=O)c1ccc(C)cc1 | · | · | · | -11.3 | · | · | ·
c1ccc(-c2nn3c(C4CCCCC4)nnc3s2)nc1 | -10.8 | -14.2 | 0.4 | -30.2 | 22.2 | -13.8 | ·
CN(c1ccccc1)C1CCCCC1NS(=O)(=O)c1ccc(Cl)cc1 (stereo unspecified) | -0.1 | 65.6* | 2.3 | -4.0 | 5.6 | -16.0 | +
O=C(COc1ccc(Br)cc1)Nc1ccc(-c2nnc(-c3ccco3)o2)cc1 | 6.1 | 75.3* | 3.4 | -10.6 | -0.3 | -18.9 | i
O=C(Cc1cccc(F)c1)NCCn1nc(-c2cccs2)ccc1=O | · | -56.7 | · | · | 7.6 | · | ·
O=C(Nc1ccccc1N1CCCCC1)c1ncoc1-c1ccc(F)cc1 | 3.6 | 63.4* | -4.4 | -7.9 | 8.6 | -11.5 | ·
COc1ccc2ccc(=O)oc2c1CC=C(C)C | ? | 66.8*! | 1.4 | -8.7 | 9.3 | -13.3 | +
COc1ccc(-c2cc(C(F)(F)F)n3nc(C(=O)N(C)Cc4ccccc4)cc3n2)cc1OC | 9.8 | 57.6 | 3.9 | 5.3 | 5.0 | -10.6 | i
